This note sets out measurements from ChEMBL document CHEMBL1155643, “Isolation of a novel protein tyrosine phosphatase inhibitor, 2-methyl-fervenulone, and its precursors from Streptomyces” (J Nat Prod, 2000).

Assay [1] is described as follows: Inhibition of protein tyrosine phosphatase CD45 domain at 1 uM relative to control. The arrangement: scale not given: the % may be the effect or the level left. Put shortly: (§1)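 Commercial phosphatase. pNPP dephosphorylation with 2 mM pNPP in 50 mM sodium acetate pH 5.5, 0.5 mg/mL BSA, 0.5 mM dithiothreitol, at 30 °C. Reactions stopped within the linear phase. Activity expressed as percent of the control without inhibitor. Mean of three separate enzyme preparations, each assayed in duplicate, ± S.D.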

The test system of assay [2] is Candida albicans. Put plainly: Antimicrobial activity against Candida albicans at 50 uM. Format: functional, organism-based.
In assay [3] the test system is Mycolicibacterium smegmatis. The experiment in a line: Antimicrobial activity against Mycobacterium smegmatis at 50 uM. Format: functional, organism-based.
The subject of assay [4] is Pseudomonas aeruginosa. Put plainly: Antimicrobial activity against Pseudomonas aeruginosa at 100 uM. Format: functional, organism-based.
The subject of assay [5] is Enterococcus faecalis. Put plainly: Antimicrobial activity against Enterococcus faecalis at 100 uM. The class given is functional, organism-based.
Assay [6] addresses T1, Tyrosine-protein phosphatase non-receptor type 2 (Homo sapiens) (UniProt P17706).
T1 sequence (whole entry): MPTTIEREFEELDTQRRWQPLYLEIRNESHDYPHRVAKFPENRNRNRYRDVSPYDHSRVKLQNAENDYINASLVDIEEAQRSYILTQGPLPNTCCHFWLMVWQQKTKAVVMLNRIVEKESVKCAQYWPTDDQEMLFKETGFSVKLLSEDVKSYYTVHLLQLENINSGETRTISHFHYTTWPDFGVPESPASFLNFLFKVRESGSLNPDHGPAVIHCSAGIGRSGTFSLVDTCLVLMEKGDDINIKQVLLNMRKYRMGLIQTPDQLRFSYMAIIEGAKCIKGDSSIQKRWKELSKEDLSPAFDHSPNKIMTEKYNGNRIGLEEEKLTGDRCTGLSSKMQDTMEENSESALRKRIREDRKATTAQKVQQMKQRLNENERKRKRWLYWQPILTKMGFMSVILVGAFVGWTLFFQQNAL
Put plainly: Inhibition of TCPTP at 1 uM relative to control. The arrangement: scale not given: the % may be the effect or the level left. Put shortly:
as §1

Assay [7] deals with Enterococcus faecalis. The experiment in a line: Antimicrobial activity against Enterococcus faecalis at 50 uM. The class given is functional, organism-based.
Assay [8] is described as follows: Inhibition of protein tyrosine phosphatase LAR-D1 domain at 1 uM relative to control. Also on record: scale not given: the % may be the effect or the level left. Put shortly:
as §1

For assay [9], the system named is Proteus vulgaris. The experiment in a line: Antimicrobial activity against Proteus vulgaris at 50 uM. The class given is functional, organism-based.
Assay [10] can be described thus: Inhibition of protein tyrosine phosphatase epsilon D1D2 domain at 1 uM relative to control. Also on record: scale not given: the % may be the effect or the level left. Put shortly: (§2)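 Bacterially expressed, purified PTPα or PTPε. pNPP (2 mM) dephosphorylation in 50 mM sodium acetate pH 5.5 with 0.5 mg/mL BSA and 0.5 mM DTT, at 30 °C, stopped during the linear phase. Percent activity relative to the uninhibited control. Average of three enzyme preparations, each run in duplicate, ± S.D.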

For assay [11], the system named is Mycolicibacterium smegmatis. The experiment in a line: Antimicrobial activity against Mycobacterium smegmatis at 100 uM. The class given is functional, organism-based.
The subject of assay [12] is Pseudomonas aeruginosa. Put plainly: Antimicrobial activity against Pseudomonas aeruginosa at 50 uM. Format: functional, organism-based.
The subject of assay [13] is Curvularia. Put plainly: Antimicrobial activity against Curvularia sp. at 100 uM. The class given is functional, organism-based.
Assay [14] can be described thus: Inhibition of protein tyrosine phosphatase alpha D1D2 domain at 1 uM relative to control. Also on record: scale not given: the % may be the effect or the level left. The essentials:
as §2

The subject of assay [15] is Escherichia coli. The experiment in a line: Antimicrobial activity against Escherichia coli at 50 uM. Format: functional, organism-based.
In assay [16] the test system is Staphylococcus aureus. The experiment in a line: Antimicrobial activity against Staphylococcus aureus at 50 uM. The class given is functional, organism-based.
The species named for another assay is Bos taurus. Put plainly: Inhibition of calf intestinal alkaline phosphatase at 1 uM relative to control. Also on record: scale not given: the % may be the effect or the level left. The essentials:
(§3)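 Commercial enzyme acting on 2 mM pNPP in 50 mM sodium acetate with 0.5 mg/mL BSA and 0.5 mM DTT, at 30 °C, linear phase. pH 7 for CIP; pH 5.5 plus 2 mM Mn2+ for λPP. Percent of the no-inhibitor control. Three enzyme preparations, each in duplicate, ± S.D.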

In assay [17] the test system is Curvularia. The experiment in a line: Antimicrobial activity against Curvularia sp. at 50 uM. Format: functional, organism-based.
The test system of assay [18] is Staphylococcus aureus. Put plainly: Antimicrobial activity against Staphylococcus aureus at 100 uM. Format: functional, organism-based.
The test system of the next assay is Yersinia sp. The experiment in a line: Inhibition of Yersinia sp. protein tyrosine phosphatase yop at 1 uM relative to control. The arrangement: scale not given: the % may be the effect or the level left. The essentials:
as §1

In assay [19] the test system is Escherichia coli. The experiment in a line: Antimicrobial activity against Escherichia coli at 100 uM. The class given is functional, organism-based.
Assay [20] has as its target T2, Serine/threonine-protein phosphatase (Enterobacteria phage lambda) (UniProt P03772).
T2 sequence (whole entry): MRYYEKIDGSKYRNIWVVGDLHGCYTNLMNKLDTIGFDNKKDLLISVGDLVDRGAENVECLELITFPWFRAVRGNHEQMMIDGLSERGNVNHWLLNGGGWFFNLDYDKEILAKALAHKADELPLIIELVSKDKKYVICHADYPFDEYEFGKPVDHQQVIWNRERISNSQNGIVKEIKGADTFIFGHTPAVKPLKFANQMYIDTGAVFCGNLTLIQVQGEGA
Put plainly: Inhibition of enterobactera phage lambda PP at 1 uM relative to control. The arrangement: scale not given: the % may be the effect or the level left. The essentials:
as §3

The test system of assay [21] is Proteus vulgaris. Put plainly: Antimicrobial activity against Proteus vulgaris at 100 uM. Format: functional, organism-based.
The subject of assay [22] is Candida albicans. Put plainly: Antimicrobial activity against Candida albicans at 100 uM. Format: functional, organism-based.

Activity calls are given as the source filed them. The rule behind the calls is not given here.

Take `Cn1nc2c(nc1=O)c(=O)n(C)c(=O)n2C`: the Activity amounted to 15% in assay [1]; 34% in [6]; 17% in [8]; 17% in assay [10]; 17% in [14]; 100% in the assay listed under Bos taurus. Further, the Activity with Yersinia sp. came to 10%; in [20], 48%. The outcome (with Candida albicans [2]; in assay [3]; in the assay with Pseudomonas aeruginosa [4]; with Enterococcus faecalis [5]; in the assay with Enterococcus faecalis [7]; in the assay with Proteus vulgaris [9]) was inactive. Moreover, the outcome (in [11]; in the assay on Pseudomonas aeruginosa [12]; in the assay on Curvularia [13]; in the assay with Escherichia coli [15]; with Staphylococcus aureus [16]; in the assay with Curvularia [17]) was inactive. In addition, the result in the assay on Staphylococcus aureus [18], in the assay with Escherichia coli [19], in the assay on Proteus vulgaris [21] and with Candida albicans [22] was inactive.
For the molecule `Cn1nc2c(nc1=O)n(C)c(=O)n2C`, the Activity in [1] came to 96%; in assay [6], 99%; in [8], 97%; in assay [10] it was 99%; in [14], 98%; in the assay listed under Bos taurus, 99%. The Activity with Yersinia sp. is 95%; in [20], 100%.
